ChEMBL document CHEMBL3407398, “Comparison between loureirin A and cochinchinenin C on the interaction with human serum albumin” (Eur J Med Chem, 2015)

Columns and labels:
Settings in all cases: isolated protein; call rule not given here
Albumin [1] = molecular target: T1, Albumin (Homo sapiens, UniProt P02768); experiment: Binding affinity to human serum albumin assessed as Stem-Volmer quenching constant at 300K by fluorescence spectroscopy; assay type: ADME
Summary of the method: (§1)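 Fatty-acid-free HSA, 1.5 × 10^-6 M in 0.1 M Tris-HCl pH 7.4 with 0.1 M NaCl, titrated with ligand from ethanol stock. Each addition equilibrated 5 min. Emission recorded 300–450 nm with excitation at 280 nm, at 300, 305 and 310 K. Constants taken from the linear low-concentration region of Stern-Volmer F0/F plots.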

Albumin [2] = molecular target: T1, Albumin; experiment: Binding affinity to human serum albumin assessed as Stem-Volmer quenching constant at 310K by fluorescence spectroscopy; assay type: ADME; summary of the method: as §1
Albumin [3] = molecular target: T1, Albumin; experiment: Binding affinity to human serum albumin assessed as induction of protein conformational changes by synchronous fluorescence spectroscopy
Albumin [4] = molecular target: T1, Albumin; experiment: Binding affinity to human serum albumin assessed as quenching constant at 305K by fluorescence spectroscopy; assay type: ADME; summary of the method: as §1
Albumin [5] = molecular target: T1, Albumin; experiment: Binding affinity to human serum albumin assessed as quenching constant at 310K by fluorescence spectroscopy; assay type: ADME; summary of the method: as §1
Albumin [6] = molecular target: T1, Albumin; experiment: Binding affinity to human serum albumin by UV-vis spectrophotometry; assay type: ADME
Summary of the method: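 UV-vis absorption titration at room temperature in a 10 mm quartz cuvette. HSA was held at 1.5 × 10^-6 M while ligand was varied 0–18 × 10^-6 M, and absorbance change at 280 nm was followed. Spectra of ligand alone at 1.5 × 10^-6 M were also recorded.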

Albumin [7] = molecular target: T1, Albumin; experiment: Binding affinity to human serum albumin assessed as quenching constant at 300K by fluorescence spectroscopy; assay type: ADME; summary of the method: as §1
Albumin [8] = molecular target: T1, Albumin; experiment: Binding affinity to human serum albumin assessed as binding constant at 305K by Stem-Volmer plot; assay type: ADME
Summary of the method: (§2)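 Fatty-acid-free HSA, 1.5 × 10^-6 M in 0.1 M Tris-HCl pH 7.4 / 0.1 M NaCl, was titrated with ligand from ethanol stock and equilibrated 5 min per addition. Emission was read 300–450 nm (excitation 280 nm) at 300, 305 and 310 K. Binding constants came from the quenching data across these temperatures, and thermodynamic parameters from their temperature dependence.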

Albumin [9] = molecular target: T1, Albumin; experiment: Binding affinity to human serum albumin assessed as free energy change at 300K by thermodynamic analysis
Albumin [10] = molecular target: T1, Albumin; experiment: Binding affinity to human serum albumin assessed as enthalpy change at 300K by thermodynamic analysis; assay type: ADME; summary of the method: as §2
Albumin [11] = molecular target: T1, Albumin; experiment: Binding affinity to human serum albumin assessed as induction of protein conformational changes by measuring reduction in intensity along with blue shift in peak 1 by three-dimensional fluorescence spectroscopy; design: scale not given: the % may be the effect or the level left
Summary of the method: (§3)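 3-D fluorescence of HSA at 1.5 × 10^-6 M, alone and with ligand at a 2:1 ligand/HSA molar ratio, in Tris-HCl pH 7.4 buffer. Excitation scanned 200–480 nm in 10 nm steps, with emission recorded 220–500 nm. Changes in intensity and position of peak 1 were compared.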

Albumin [12] = molecular target: T1, Albumin; experiment: Binding affinity to human serum albumin assessed as Stem-Volmer quenching constant at 305K by fluorescence spectroscopy; assay type: ADME; summary of the method: as §1
Albumin [13] = molecular target: T1, Albumin; experiment: Binding affinity to human serum albumin assessed as free energy change at 305K by thermodynamic analysis
Albumin [14] = molecular target: T1, Albumin; experiment: Binding affinity to human serum albumin assessed as binding constant at 300K by Stem-Volmer plot; assay type: ADME; summary of the method: as §2
Albumin [15] = molecular target: T1, Albumin; experiment: Binding affinity to human serum albumin assessed as free energy change at 310K by thermodynamic analysis
Albumin [16] = molecular target: T1, Albumin; experiment: Binding affinity to human serum albumin assessed as binding constant at 310K by Stem-Volmer plot; assay type: ADME; summary of the method: as §2
Albumin [17] = molecular target: T1, Albumin; experiment: Binding affinity to human serum albumin assessed as induction of protein conformational changes by measuring reduction in intensity along with red shift in peak 1 by three-dimensional fluorescence spectroscopy; design: scale not given: the % may be the effect or the level left; summary of the method: as §3

T1 sequence (P02768 whole entry): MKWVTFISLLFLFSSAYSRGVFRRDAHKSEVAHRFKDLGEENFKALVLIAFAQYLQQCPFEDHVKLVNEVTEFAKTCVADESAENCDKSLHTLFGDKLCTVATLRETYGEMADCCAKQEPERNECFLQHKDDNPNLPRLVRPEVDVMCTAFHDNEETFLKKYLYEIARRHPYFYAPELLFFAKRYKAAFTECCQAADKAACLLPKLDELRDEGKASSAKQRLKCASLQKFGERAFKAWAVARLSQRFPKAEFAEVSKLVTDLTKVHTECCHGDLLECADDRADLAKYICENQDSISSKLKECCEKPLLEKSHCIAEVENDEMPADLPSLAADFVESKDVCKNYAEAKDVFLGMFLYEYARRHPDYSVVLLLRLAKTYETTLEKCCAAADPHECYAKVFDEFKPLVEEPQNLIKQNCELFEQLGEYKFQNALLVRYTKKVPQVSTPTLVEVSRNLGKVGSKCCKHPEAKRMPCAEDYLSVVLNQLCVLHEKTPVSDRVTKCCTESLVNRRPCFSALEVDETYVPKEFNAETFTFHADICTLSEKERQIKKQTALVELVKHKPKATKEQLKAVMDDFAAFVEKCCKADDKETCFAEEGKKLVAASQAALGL

KSV (Albumin [1]) [×10⁴ /M]	KSV (Albumin [2]) [×10⁴ /M]	Activity (Albumin [3])	Kq (Albumin [4]) [×10¹² /M/s]	Kq (Albumin [5]) [×10¹² /M/s]	Activity (Albumin [6])	Kq (Albumin [7]) [×10¹² /M/s]	K (Albumin [8]) [×10⁴ /M]	deltaG (Albumin [9]) [kJ/mol]	deltaH (Albumin [10]) [kJ/mol]	Activity (Albumin [11]) [%]	KSV (Albumin [12]) [×10⁴ /M]	deltaG (Albumin [13]) [kJ/mol]	K (Albumin [14]) [×10⁴ /M]	deltaG (Albumin [15]) [kJ/mol]	K (Albumin [16]) [×10⁴ /M]	Activity (Albumin [17]) [%]	Structure (SMILES)
17.69	12.15	Active	14.95	12.15	Active	17.69	18.62	-31.09	-55.94	14	14.95	-30.67	25.32	-30.26	12.32		COc1ccc(C(CCc2ccc(O)cc2OC)c2cc(CCC(=O)c3ccc(O)cc3)c(OC)cc2O)cc1 (configuration not stated) [COCHINCHINENIN C]
9.85	6.24	Active	7.98	6.24	Active	9.85	9.51	-29.28	-31.98		7.98	-29.23	12.91	-29.19	8.56	28	COc1ccc(CCC(=O)c2ccc(O)cc2)c(OC)c1
